Measurements reported in ChEMBL document CHEMBL1138799, “4-benzyl- and 4-benzoyl-3-dimethylaminopyridin-2(1H)-ones, a new family of potent anti-HIV agents: optimization and in vitro evaluation against clinically important HIV mutant strains” (J Med Chem, 2004).

Tests used:
[1] = tested on: Human immunodeficiency virus 1; experiment: Inhibitory activity against HIV-1 mutant strain 138K; assay type: functional, organism-based
Summary of the method: (§1)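 Mutant HIV-1 made by recombining mutant PR-RT sequence into a PR-RT-deleted HXB2 proviral clone. Serial compound concentrations plated, then virus (200 CCID50/well) and MT4 cells (30 000 cells/well; RPMI 1640, 10% FCS) added; 5 days at 37 °C, 5% CO2; viability read by MTT. EC50 = concentration giving 50% infection versus drug-free control; mock-infected cultures run in parallel for toxicity.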

[2] = tested on: Human immunodeficiency virus 1; experiment: Inhibitory activity against HIV-1 double mutants strain 101E and 103N; assay type: functional, organism-based; summary of the method: as §1
[3] = tested on: Human immunodeficiency virus 1; experiment: Inhibitory activity against HIV-1 double mutants strain 103N and 181C; assay type: functional, organism-based; summary of the method: as §1
[4] = tested on: Human immunodeficiency virus 1; experiment: Inhibitory activity against HIV-1 double mutants strain 227L and 106A; assay type: functional, organism-based; summary of the method: as §1
[5] = tested on: Human immunodeficiency virus 1; experiment: Inhibitory activity against HIV-1 mutant strain 100I; assay type: functional, organism-based; summary of the method: as §1
[6] = tested on: Human immunodeficiency virus 1; experiment: Inhibitory activity against HIV-1 mutant strain 101E; assay type: functional, organism-based; summary of the method: as §1
[7] = tested on: Human immunodeficiency virus 1; experiment: Inhibitory activity against HIV-1 mutant strain 179E; assay type: functional, organism-based; summary of the method: as §1
[8] = tested on: Human immunodeficiency virus 1; experiment: Inhibitory activity against HIV-1 mutant strain 181C; assay type: functional, organism-based; summary of the method: as §1
[9] = tested on: Human immunodeficiency virus 1; experiment: Inhibitory activity against HIV-1 mutant strain 188L; assay type: functional, organism-based; summary of the method: as §1
[10] = tested on: Human immunodeficiency virus 1; experiment: Inhibitory activity against HIV-1 mutant strain 190S; assay type: functional, organism-based; summary of the method: as §1
[11] = tested on: Human immunodeficiency virus 1; experiment: Inhibitory activity against HIV-1 mutant strain 227C; assay type: functional, organism-based; summary of the method: as §1
[12] = tested on: Human immunodeficiency virus 1; experiment: Inhibitory activity against wild type HIV-1 LAI cell line; assay type: functional, organism-based; details: Human immunodeficiency virus 1, LAI
Summary of the method: (§2)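 MT4 human T-lymphoblastoid cells were grown in RPMI 1640 with 10% fetal calf serum and antibiotics at 37 °C and 5% CO2. A compound concentration series was combined with HIV-1 LAI at 200 CCID50/well and 30 000 cells/well. Mock-infected cultures with the same concentrations were run in parallel to measure cytotoxicity. After 5 days, cell viability was read by MTT colorimetry. EC50 is the concentration giving 50% infection versus the drug-free control.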

[13] = tested on: Human immunodeficiency virus 1; experiment: Inhibitory activity against HIV-1 double mutants strain 100I and 103N; assay type: functional, organism-based; summary of the method: as §1
[14] = tested on: Human immunodeficiency virus 1; experiment: Inhibitory activity against HIV-1 mutant strain 103N; assay type: functional, organism-based; summary of the method: as §1
[15] = tested on: Human immunodeficiency virus 1; experiment: Inhibitory activity against HIV-1 mutant strain 190A; assay type: functional, organism-based; summary of the method: as §1
[16] = tested on: Human immunodeficiency virus 1; experiment: Selectivity index of cytotoxic activity (CC50) to inhibitory activity (IC50) relative to LAI cell line; assay type: functional; summary of the method: as §2
[17] = tested on: Human immunodeficiency virus 1; experiment: Inhibitory activity against HIV-1 mutant strain 106A; assay type: functional, organism-based; summary of the method: as §1

Row | SMILES | IC50 [1] | IC50 [2] | IC50 [3] | IC50 [4] | IC50 [5] | IC50 [6] | IC50 [7] | IC50 [8] | IC50 [9] | IC50 [10] | IC50 [11] | IC50 [12] | IC50 [13] | IC50 [14] | IC50 [15] | Selectivity index [16] | IC50 [17]
1 | Cc1ccnc2c1NC(=O)c1cccnc1N2C1CC1 [NEVIRAPINE] | 50 nM | 500 nM | 40 nM | 20 nM | 310 nM | 310 nM | 190 nM | 10000 nM | 100000 nM | 40 nM | 130 nM | 30 nM | – | – | – | – | –
2 | CCc1c(C)nc(O)c(N(C)C)c1C(=O)c1cccc(C#N)c1 | 4 nM | 20 nM | 110 nM | 50 nM | 10 nM | 7 nM | 4 nM | 40 nM | 390 nM | 2 nM | 220 nM | 2 nM | 30 nM | 6 nM | 5 nM | 6310 | –
3 | O=C1Nc2ccc(Cl)cc2[C@@](C#CC2CC2)(C(F)(F)F)O1 [EFAVIRENZ] | 2 nM | 150 nM | 40 nM | 20 nM | 40 nM | 6 nM | 5 nM | 2 nM | 150 nM | 250 nM | 150 nM | – | 10000 nM | 40 nM | 10 nM | – | 40 nM
4 | CCc1c(C)nc(O)c(N(C)C)c1C(=O)c1cccc(/C(C)=C/C#N)c1 | 4 nM | 20 nM | 200 nM | 1250 nM | 10 nM | 8 nM | 2 nM | 60 nM | 390 nM | 10 nM | 1250 nM | 1 nM | 40 nM | 3 nM | 6 nM | 63100 | 3 nM
5 | CCc1c(C)nc(O)c(N(C)C)c1C(=O)c1cccc(/C=C/C#N)c1 | 5 nM | 10 nM | 40 nM | 1000 nM | 6 nM | 8 nM | 1 nM | 10 nM | 150 nM | 6 nM | 790 nM | 1 nM | 20 nM | 2 nM | 6 nM | 10000 | 2 nM
6 | CCc1c(C)nc(O)c(N(C)C)c1Cc1cc(Cl)cc(Cl)c1 | – | 200 nM | 500 nM | 500 nM | 50 nM | – | – | 160 nM | 630 nM | – | 700 nM | 8 nM | 310 nM | 20 nM | – | 3980 | –
7 | CCc1c(C)[nH]c(=O)c(N(C)C)c1C(=O)c1cc(C)cc(C)c1 | 5 nM | 10 nM | 150 nM | 390 nM | 6 nM | 8 nM | 2 nM | 60 nM | 150 nM | 4 nM | 630 nM | 4 nM | 40 nM | 10 nM | 10 nM | 2510 | 6 nM
8 | CCOCn1c(Cc2ccccc2)c(C(C)C)c(=O)[nH]c1=O [EMIVIRINE] | 70 nM | 7940 nM | 100000 nM | 100000 nM | 40 nM | 120 nM | 30 nM | 1990 nM | 39800 nM | 7940 nM | 79400 nM | 8 nM | 25100 nM | 790 nM | 1580 nM | 1260 | 1990 nM
9 | CCc1c(C)nc(O)c(N(C)C)c1C(=O)c1cccc(Br)c1 | 5 nM | 70 nM | 970 nM | 100 nM | 20 nM | 10 nM | 5 nM | 150 nM | 790 nM | 3 nM | 260 nM | 2 nM | 70 nM | 20 nM | 7 nM | 12600 | –
10 | CCc1c(C)nc(O)c(N(C)C)c1C(=O)c1cccc(/C=C/c2cccnc2)c1 | – | – | – | – | – | – | – | 60 nM | 150 nM | – | – | 3 nM | – | 20 nM | – | 3160 | –
11 | CCc1c(C)nc(O)c(N(C)C)c1C(=O)c1cccc(C(C)=O)c1 | – | – | – | – | – | – | – | 1000 nM | 10000 nM | – | – | 10 nM | – | 120 nM | – | 3160 | –
12 | CCc1c(C)nc(O)c(N(C)C)c1C(=O)c1cccc(/C(C)=C(\C)C#N)c1 | – | – | – | – | – | – | – | 120 nM | 1580 nM | – | – | 6 nM | – | 20 nM | – | 1580 | –
13 | CCc1c(C)nc(O)c(N(C)C)c1C(=O)c1cccc(CC(C)C#N)c1 (centres undefined) | – | – | – | – | – | – | – | 500 nM | 1990 nM | – | – | 8 nM | – | 50 nM | – | 12600 | –
14 | CCc1c(C)nc(O)c(N(C)C)c1C(=O)c1cccc(CO)c1 | – | – | – | – | – | – | – | 3870 nM | 18600 nM | – | – | 50 nM | – | 360 nM | – | 2940 | –
15 | CCc1c(C)nc(O)c(N(C)C)c1C(=O)c1cc(Cl)cc(Cl)c1 | 10 nM | 40 nM | 150 nM | 60 nM | 8 nM | 10 nM | 10 nM | 30 nM | 310 nM | 3 nM | 630 nM | 2 nM | 500 nM | 10 nM | 10 nM | 5010 | –
16 | CCOC(=O)/C=C/C=C/c1cccc(C(=O)c2c(CC)c(C)nc(O)c2N(C)C)c1 | – | – | – | – | – | – | – | 200 nM | 630 nM | – | – | 5 nM | – | 40 nM | – | 398 | –
17 | CCc1c(C)[nH]c(=O)c(N(C)C)c1Cc1cc(C)cc(C)c1 | – | – | 790 nM | – | 50 nM | 10 nM | – | 100 nM | 250 nM | – | – | 8 nM | – | 30 nM | 60 nM | 12600 | 40 nM
18 | CCc1c(C)nc(O)c(N(C)C)c1Cc1ccccc1Cl | – | – | – | – | – | – | – | 200 nM | 790 nM | – | – | 6 nM | – | 390 nM | – | 15900 | –
